In data set [1] the target is T1, Thyroid hormone receptor alpha (Homo sapiens, UniProt P10827).
T1 sequence (P10827 whole entry): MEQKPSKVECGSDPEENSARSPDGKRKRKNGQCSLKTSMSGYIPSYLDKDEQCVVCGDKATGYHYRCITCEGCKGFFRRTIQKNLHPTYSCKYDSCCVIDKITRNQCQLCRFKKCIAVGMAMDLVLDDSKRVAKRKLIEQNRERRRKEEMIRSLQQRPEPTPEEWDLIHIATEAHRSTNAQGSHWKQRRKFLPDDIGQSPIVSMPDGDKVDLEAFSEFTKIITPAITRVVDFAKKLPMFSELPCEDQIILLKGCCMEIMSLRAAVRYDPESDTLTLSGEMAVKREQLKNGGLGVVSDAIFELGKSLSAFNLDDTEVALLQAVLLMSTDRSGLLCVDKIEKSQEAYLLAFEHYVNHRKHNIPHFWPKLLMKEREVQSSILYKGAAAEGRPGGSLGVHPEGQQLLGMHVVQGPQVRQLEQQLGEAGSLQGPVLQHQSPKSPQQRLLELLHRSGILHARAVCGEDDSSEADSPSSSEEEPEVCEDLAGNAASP
In words: Displacement of labeled SRC2-2 from human TRalpha by FP assay.

The target of data set [2] is T2, Thyroid hormone receptor beta (Homo sapiens, UniProt P10828).
T2 sequence (P10828 whole entry): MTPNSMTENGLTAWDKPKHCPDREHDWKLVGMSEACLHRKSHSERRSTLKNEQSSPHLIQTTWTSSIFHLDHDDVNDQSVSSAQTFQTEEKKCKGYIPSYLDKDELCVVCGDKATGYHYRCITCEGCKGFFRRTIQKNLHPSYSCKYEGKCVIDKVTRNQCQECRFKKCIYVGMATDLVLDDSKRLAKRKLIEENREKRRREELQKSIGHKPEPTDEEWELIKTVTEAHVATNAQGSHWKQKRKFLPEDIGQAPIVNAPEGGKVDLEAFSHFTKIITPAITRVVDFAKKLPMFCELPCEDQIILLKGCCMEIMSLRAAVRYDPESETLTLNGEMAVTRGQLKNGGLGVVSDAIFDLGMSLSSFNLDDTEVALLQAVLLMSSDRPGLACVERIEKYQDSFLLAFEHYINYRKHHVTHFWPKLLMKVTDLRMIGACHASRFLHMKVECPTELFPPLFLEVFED
In words: Displacement of labeled SRC2-2 from human TRbeta expressed in BL21 (DE3) cells FP assay. It is filed as cell-based. Summed up: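 Competitive fluorescence polarization. Assay liquid was PBS containing 5% DMSO. For TRβ, hTRβ1 LBD (His6, T209-D461) was expressed in BL21 (DE3).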

For data set [3], the system named is ARO. The experiment in a line: Cytotoxicity against human ARO cells after 48 hrs by MTS assay. It counts as functional. Particulars: read-out: LD50 (the source's name). (In general: Tetrazolium dyes change colour on reduction, which living cells bring about.)
For data set [4], the system named is U2OS. The experiment in a line: Cytotoxicity against human U2OS cells after 48 hrs by MTS assay. The conditions noted are these: read-out: LD50 (the source's name). It is filed as functional.
Data set [5] in a line: Permeability across artificial membrane at pH 7.4 by PAMPA assay.
Data set [6] can be described thus: physchem. The conditions noted are these: PBS.

Values after ≈ are worked out from the molar mass of the structure shown. Values joined by “and” are separate entries in the source; they are usually repeats but may differ in a detail not shown here. Identical values can stand only once. Where only a bound is given, the exact number is not on record here.

What is called IC50 is the point on the concentration scale where inhibition reaches its midpoint. Higher therefore signals lower potency. What is called Papp is the rate of passage across a membrane or cell layer, normalised by area and donor concentration. The solubility is the concentration that dissolves in the medium under given conditions. Higher therefore signals a readily soluble substance.

For `C=C(CC(=O)Nc1ccc(CCCCCC)cc1)C(=O)O`, the IC50 in data set [1] and in data set [2] was greater than 100 µM each time. For the same compound, the CC50 in data set [3] (Homo sapiens, ARO, 48 h) was determined as 183 µM; in data set [4] (Homo sapiens, U2OS, 48 h), 124 µM. In data set [5], this compound registered a Papp of 57 ×10⁻⁶ cm/s. The amount in solution in data set [6] (solubility) came to 286 µM (≈ 82.8 µg/mL).
For the compound `C#CC(=O)Nc1ccc(CCCCCC)cc1`, the IC50 in data set [1] amounted to 68.9 µM; in data set [2] it was 35.1 µM. The CC50 in data set [3] (Homo sapiens, ARO, 48 h) worked out at 8 µM; in data set [4] (Homo sapiens, U2OS, 48 h), 17.1 µM. This compound also yielded a Papp in data set [5] of 621 ×10⁻⁶ cm/s. In data set [6], this compound registered a solubility of 60 µM (≈ 13.8 µg/mL).
For `CCCCCCc1ccc(NC(=O)/C=C\C(=O)O)cc1`, the IC50 was 17.5 µM in data set [1] and 20.3 µM in data set [2]. In addition, the CC50 in data set [3] (Homo sapiens, ARO, 48 h) is greater than 200 µM; in data set [4] (Homo sapiens, U2OS, 48 h), 148 µM. Also, the solubility in data set [6] is 418 µM (≈ 115 µg/mL).
On to `CCCCCCc1ccc(C(=O)CCN2CCOCC2)cc1`, for which the IC50 in data set [1] stood at 4.1 µM; in data set [2], 2.7 µM. For the same compound, the CC50 in data set [3] (Homo sapiens, ARO, 48 h) is 7.2 µM; in data set [4] (Homo sapiens, U2OS, 48 h), 20.8 µM. Besides, in data set [5], the permeability is listed as 1210 10^-6 cm/s. This compound also showed a solubility in data set [6] of 110 µM (≈ 33.4 µg/mL).
For `CCCCCCc1ccc(C(=O)CCN2CCC(C(=O)OC)CC2)cc1`, the IC50 turned out to be 6.3 µM in data set [1] and 3.9 µM in data set [2]. Further, the CC50 stood at 8.2 µM in data set [3] (Homo sapiens, ARO, 48 h) and 19.7 µM in data set [4] (Homo sapiens, U2OS, 48 h). The compound further displayed a Papp in data set [5] of 145 ×10⁻⁶ cm/s. For the same compound, the solubility in data set [6] is 27 µM (≈ 9.71 µg/mL).
For the compound `CCCCCCc1ccc(C(=O)CCCBr)cc1`, the IC50 in data set [1] and in data set [2] was greater than 100 µM each time. The CC50 in data set [3] (Homo sapiens, ARO, 48 h) was determined as 28.7 µM; in data set [4] (Homo sapiens, U2OS, 48 h), 25.3 µM. Moreover, the Papp in data set [5] is 58 ×10⁻⁶ cm/s. The same compound showed a solubility in data set [6] of 26 µM (≈ 8.09 µg/mL).
Consider `C#CC(=O)Oc1ccc(CCCCCC)cc1`, for which the IC50 in data set [1] came to 16.7 µM; in data set [2], 6.2 µM. Also, the CC50 stood at 7.9 µM in data set [3] (Homo sapiens, ARO, 48 h) and 13.9 µM in data set [4] (Homo sapiens, U2OS, 48 h). In addition, in data set [5], the Papp is 21 ×10⁻⁶ cm/s. The solubility in data set [6] worked out at 18 µM (≈ 4.15 µg/mL).
As to `CCCCCCc1ccc(C(=O)CF)cc1`, the IC50 in data set [1] and in data set [2] was greater than 100 µM throughout. The CC50 in data set [3] (Homo sapiens, ARO, 48 h) was found to be 2.4 µM; in data set [4] (Homo sapiens, U2OS, 48 h), 69 µM. The compound further showed a solubility in data set [6] of 95 µM (≈ 21.1 µg/mL).
For `CCCCCCc1ccc(C(=O)C2CO2)cc1` (stereo not given), the IC50 was determined as 47.7 µM in data set [1] and 23.1 µM in data set [2]. In addition, the CC50 in data set [3] (Homo sapiens, ARO, 48 h) is greater than 200 µM; in data set [4] (Homo sapiens, U2OS, 48 h) it was 58 µM. In addition, the permeability in data set [5] is 1117 10^-6 cm/s. The compound further gave a solubility in data set [6] of 204 µM (≈ 47.4 µg/mL).
As for `C=CC(=O)c1ccc(CCCCCC)cc1`, in data set [1], the IC50 was 28.1 µM and 45.2 µM. Besides, the CC50 is 4.5 µM and 29.5 µM in data set [3]; 10.1 µM in data set [4] (Homo sapiens, U2OS, 48 h); 18.8 µM in data set [4]. In data set [5], this compound displayed a Papp of 38 ×10⁻⁶ cm/s. This compound also returned a solubility in data set [6] of 36 µM (≈ 7.79 µg/mL).
On to `CCCCCCc1ccc(C(=O)/C=C\C(=O)O)cc1`, for which the IC50 amounted to 19.2 µM in data set [1] and 17.7 µM in data set [2]. Further, the CC50 in data set [3] (Homo sapiens, ARO, 48 h) is 5.5 µM; in data set [4] (Homo sapiens, U2OS, 48 h) it was 57.4 µM. The compound further showed a Papp in data set [5] of 66 ×10⁻⁶ cm/s. This compound also had a solubility in data set [6] of 252 µM (≈ 65.6 µg/mL).
As to `C=C(C)C(=O)c1ccc(CCCCCCC)cc1`, the IC50 in data set [1] was 52.9 µM; in data set [2], 23.2 µM. Besides, the CC50 in data set [3] (Homo sapiens, ARO, 48 h) was 10.7 µM; in data set [4] (Homo sapiens, U2OS, 48 h) it was 18.7 µM. Moreover, the Papp in data set [5] was 43 ×10⁻⁶ cm/s. Further, the concentration in solution in data set [6] (solubility) came to 37 µM (≈ 9.04 µg/mL).
With `C/C=C(\C)C(=O)c1ccc(CCCCCCC)cc1`, the IC50 in data set [1] and in data set [2] was greater than 100 µM each time. The CC50 in data set [3] (Homo sapiens, ARO, 48 h) is greater than 200 µM; in data set [4] (Homo sapiens, U2OS, 48 h), greater than 200 µM. The same compound displayed a solubility in data set [6] of 36 µM (≈ 9.3 µg/mL).
For the compound `CCCCCCc1ccc(NC(=O)C=C(C)C)cc1`, the IC50 in data set [1] and in data set [2] was greater than 100 µM each time. For the same compound, the CC50 in data set [3] (Homo sapiens, ARO, 48 h) is greater than 200 µM; in data set [4] (Homo sapiens, U2OS, 48 h), greater than 200 µM. Further, in data set [5], the Papp is 98 ×10⁻⁶ cm/s. Further, the concentration in solution in data set [6] (solubility) came to 37 µM (≈ 9.6 µg/mL).
Regarding `CCCCCCc1ccc(C(=O)CCBr)cc1`, the IC50 in data set [1] amounted to 4.2 µM; in data set [2], 3 µM. Further, the CC50 in data set [3] (Homo sapiens, ARO, 48 h) came to 40.1 µM; in data set [4] (Homo sapiens, U2OS, 48 h), 17 µM. Besides, the concentration in solution in data set [6] (solubility) came to 85 µM (≈ 25.3 µg/mL).
Take `C/C=C/C(=O)c1ccc(CCCCCCC)cc1`: the figures for the IC50 in data set [1] and in data set [2] were 18.9 µM and 7.6 µM, respectively. Besides, the CC50 in data set [3] (Homo sapiens, ARO, 48 h) stood at 1.4 µM; in data set [4] (Homo sapiens, U2OS, 48 h), 11.6 µM. In data set [5], this compound displayed a Papp of 7 ×10⁻⁶ cm/s. The concentration in solution in data set [6] (solubility) was 41 µM (≈ 10 µg/mL).
`CCCCCCCc1ccc(C(=O)C=C(C)C)cc1`: the IC50 in data set [1] and in data set [2] was greater than 100 µM throughout. For the same compound, the CC50 is greater than 200 µM in data set [3] (Homo sapiens, ARO, 48 h) and greater than 200 µM in data set [4] (Homo sapiens, U2OS, 48 h). This compound had a solubility in data set [6] of 24 µM (≈ 6.2 µg/mL).
On to `CCCCCCc1ccc(C(=O)CCNCCC)cc1`, for which the figures for the IC50 in data set [1] and in data set [2] were 25.8 µM and 15.2 µM, respectively. In addition, the CC50 came to 107 µM in data set [3] (Homo sapiens, ARO, 48 h) and 160 µM in data set [4] (Homo sapiens, U2OS, 48 h). In data set [5], this compound had a Papp of 254 ×10⁻⁶ cm/s. Besides, the concentration in solution in data set [6] (solubility) came to 354 µM (≈ 97.5 µg/mL).
As for `C=CC(=O)Nc1ccc(CCCCCC)cc1`, the IC50 in data set [1] came to 21.6 µM; in data set [2], 17.9 µM. Moreover, the CC50 in data set [3] (Homo sapiens, ARO, 48 h) is 113 µM; in data set [4] (Homo sapiens, U2OS, 48 h) it was 66.5 µM. For the same compound, the Papp in data set [5] came to 833 ×10⁻⁶ cm/s. This compound also returned a solubility in data set [6] of 47 µM (≈ 10.9 µg/mL).
As to `C/C=C/C(=O)Nc1ccc(CCCCCC)cc1`, the 50% inhibitory concentration (IC50) in data set [1] and in data set [2] was greater than 100 µM in each case. Moreover, the CC50 in data set [3] (Homo sapiens, ARO, 48 h) is greater than 200 µM; in data set [4] (Homo sapiens, U2OS, 48 h) it was greater than 200 µM. In data set [5], this compound registered a Papp of 432 ×10⁻⁶ cm/s. The compound further gave a solubility in data set [6] of 42 µM (≈ 10.3 µg/mL).

These data come from ChEMBL document CHEMBL1137577, “Inhibitors of the interaction of a thyroid hormone receptor and coactivators: preliminary structure-activity relationships” (J Med Chem, 2007).
